# Bioassay records (PubChem)
# CSC inhib – blocks cancer stem cells; cancer stem cell-like cells viability, luminescence; inhibition, % at 7.5 µM; 300,000 tested, 1.1% active; in the data active = inhibition above about 75%; tested in HMLE shEcad cells
# Mdm2-MdmX inh – human Mdm2/MdmX binding inhibition; O15151+Q00987; SaOS-2 split-luciferase Mdm2/MdmX complementation, luminescence; inhibition, % at 8 µM; 330,000 tested, 3% active;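 active = inhibition of at least 50% at 8 µM in the primary screen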
# Target sequence (O15151 whole entry, looked up): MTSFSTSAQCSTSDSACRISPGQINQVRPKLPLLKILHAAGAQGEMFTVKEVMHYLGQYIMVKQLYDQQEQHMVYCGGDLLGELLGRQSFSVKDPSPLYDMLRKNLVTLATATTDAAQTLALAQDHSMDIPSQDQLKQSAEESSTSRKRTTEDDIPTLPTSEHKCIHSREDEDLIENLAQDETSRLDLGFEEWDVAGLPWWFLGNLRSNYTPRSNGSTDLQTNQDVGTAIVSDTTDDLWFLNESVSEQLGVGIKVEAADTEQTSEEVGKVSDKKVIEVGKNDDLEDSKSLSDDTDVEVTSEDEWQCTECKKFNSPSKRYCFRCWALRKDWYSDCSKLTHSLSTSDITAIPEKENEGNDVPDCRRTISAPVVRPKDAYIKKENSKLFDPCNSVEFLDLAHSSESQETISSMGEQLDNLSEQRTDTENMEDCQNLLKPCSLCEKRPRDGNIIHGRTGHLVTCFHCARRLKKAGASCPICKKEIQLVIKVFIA
# Target sequence (Q00987 whole entry, looked up): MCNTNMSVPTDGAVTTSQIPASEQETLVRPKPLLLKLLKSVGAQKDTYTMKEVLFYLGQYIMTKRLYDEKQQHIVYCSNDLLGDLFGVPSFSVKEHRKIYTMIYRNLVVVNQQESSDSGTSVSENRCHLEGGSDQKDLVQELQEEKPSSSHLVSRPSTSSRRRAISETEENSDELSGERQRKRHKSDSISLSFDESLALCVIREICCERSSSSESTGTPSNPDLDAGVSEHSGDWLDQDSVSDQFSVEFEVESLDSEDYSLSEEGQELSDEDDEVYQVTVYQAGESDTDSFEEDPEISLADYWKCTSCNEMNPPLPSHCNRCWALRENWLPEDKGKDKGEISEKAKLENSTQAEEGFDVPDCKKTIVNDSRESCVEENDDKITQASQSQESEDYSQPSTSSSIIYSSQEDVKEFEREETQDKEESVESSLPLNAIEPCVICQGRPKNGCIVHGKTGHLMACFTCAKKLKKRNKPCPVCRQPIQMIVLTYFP
# Beta cell apopt – blocks beta cell apoptosis; INS-1E cytokine-induced death, ATP luminescence, 48 h; percent of positive-control rescue, neutral wells zero; protection from apoptosis, % (no concentration beside the values); 300,000 tested, 0.8% active; AID 435005;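 active = Every replicate reaches about 75%, or at least half do and their mean reaches it too, limit read from the data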;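 note: 0% = cytokine-treated negative control wells and 100% = positive control rescue; higher means more ATP so stronger rescue from cytokine killing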
# T cruzi inh – blocks replication of Trypanosoma cruzi | inhibition, % (no concentration beside the values) | T. cruzi beta-gal in NIH3T3, luminescence, 90 h | 300,000 tested, 1.4% active | AID 1885;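 active = mean inhibition across valid replicates above about 55%, limit read from the data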;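 note: signal also drops with host cell toxicity which is not excluded here; 0% = plate median of DMSO wells and 100% = zero luminescence signal; higher percent means less beta-gal luminescence so fewer parasites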
#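 Test system: β-gal T. cruzi (Tulahuen C4) inside NIH/3T3 cells / Quantity: 5,000 cells/well / Measured by: luminescence from GalScreen with 0.05% NP40, read after 60 min / Medium: DMEM plus 2% FBS / Measure: parasite load inhibition, % / Reagent: Tulahuen C4 trypomastigotes, 5000/well / Schedule: co-culture of at least 90 h after 3 h attachment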
# Lmaj promast – reduces viability of Leishmania major promastigotes | inhibition, % at 10 µM | resazurin fluorescence viability | 200,000 tested, 9% active; in the data active = inhibition above about 50%;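 note: promastigotes grown with compound for 44 hours at 28 °C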
# SKKanGAS inh – SKKanGAS growth inhibition; S. pyogenes SKKanGAS, kanamycin growth, BacTiter-Glo, 6 h; inhibition, % at 7.5 µM; 300,000 tested, 1.3% active; AID 1662;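 active = mean replicate score, as percent of positive control median, at least 50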;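 note: strain carries kanamycin resistance gene driven by streptokinase promoter and grows in 40 µg/ml kanamycin; loss of luminescence reflects streptokinase promoter inhibition or plain growth inhibition; 0% = median of DMSO wells and 100% = positive control at its reference dose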
# Mdm2 MdmX conf – human Mdm2/MdmX binding inhibition, confirmed; shares compounds with Mdm2-MdmX inh; luminescent assay; inhibition, % at 8 µM; 10,000 tested, 55% active; AID 489028; in the data active = inhibition above about 40%
# Full FLuc ctr – counter-screen for Mdm2/MdmX inhibitors: full-length luciferase. shares compounds with Mdm2-MdmX inh. SaOS-2 full-length luciferase counterscreen, luminescence. inhibition, % at 8 µM. 6,200 tested, 77% active. AID 504607;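 active = mean inhibition at 8 µM reaching about 37%, which flags the compound as non-specific, limit read from the data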;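 note: p53-null SaOS-2 cells with luciferase driven by a doxycycline-inducible promoter; compound on cells about two nights before reading with doxycycline added after day one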
# * = called active by the depositor; x = no result given; ! = not confirmed by another sample. A selection: hits, their analogues and other compounds. The true share with any hit is near 9.4%.
SMILES,CSC inhib,Mdm2-MdmX inh,Beta cell apopt,T cruzi inh,Lmaj promast,SKKanGAS inh,Mdm2 MdmX conf,Full FLuc ctr
CC1(C)Cc2c(sc(NC(=O)C(=O)NCC3CCCO3)c2C(N)=O)CO1 (centres undefined),1.8,15.4,-2.7,-8.5,x,-4.9,x,x
CN(Cc1cnc2nc(N)nc(N)c2n1)c1ccc(C(=O)N[C@@H](CCC(=O)O)C(=O)O)cc1,85.9*!,46.5,4.6,1.3,x,88.5*,71.8*,29.8
c1ccc2c(NCCCN3CCOCC3)c3ccccc3nc2c1,51.2,84.5*,103.8*,x,100.2*,x,79.4*,5.5
N#C/C(=C\c1cn(CCOc2ccccc2F)c2ccccc12)C(=O)NCc1cccs1,11.9,54.5*,-0.6,0.3,45.0,7.4,21.4,x
Cc1cccc(/C=N/NC(=O)Cc2ccc(Cl)cc2)c1O,15.7,64.5*,x,2.8,x,107.4*,42.0*,29.9
COc1cccc(NC(=O)COc2cccc3c2CCNC3=O)c1,-7.1,19.5,-0.5,-8.0,x,-7.2,x,x
O=C(Nc1ccccc1)N1CCN(Cc2ccc(Cl)cc2)CC1,-19.1,1.4,-5.9,-10.6,14.6,-20.6,x,x
COc1ccc(C(CCNCc2ccc(F)cc2)c2ccc(F)cc2)cc1 (centres undefined),49.6,76.3*,7.5,40.8,72.1*,-4.4,33.9,90.0*
N#Cc1ccsc1NC(=O)CCN1CCN(C(c2ccccc2)c2ccccc2)CC1,31.6,-0.6,0.4,23.3,x,-1.3,x,x
Cn1cc(C(=O)c2ccc(Cl)cc2Cl)cc1C(=O)N/N=C(\N)COc1ccccc1,10.1,21.7,7.8,4.0,-1.3,-1.0,x,x
COC(=O)c1c(-c2cccc3ccccc23)csc1NC(=O)Cc1ccc(OC)c(OC)c1,37.2,61.9*,24.2,57.3*,27.6,-6.9,51.4*,47.7*
CCn1c(=O)cc(SCC(=O)N2CCN(c3ccccc3OC)CC2)c2ccccc21,x,62.2*,-11.0,9.3,-15.4,3.9,37.4,x
O=C(CCCN1C(=O)/C(=C/c2cccs2)SC1=S)Nc1ccccc1O,x,54.1*,-3.8,-3.1,x,9.8,37.9,86.9*
Cc1cccnc1NC1CCCCC1,-12.6,-28.9,-5.2,-13.5,-3.1,-2.0,x,x
COc1cccc(O)c1CN1CCC(Oc2ccc(C(=O)NCc3ccccn3)cc2)CC1,7.3,17.1,2.6,5.4,x,0.2,x,x
CC(=O)Nc1ccc(S(=O)(=O)N2CCCC(C(=O)N3CCN(c4ccccc4)CC3)C2)cc1 (centres undefined),-0.4,-2.9,-1.4,3.5,x,-3.6,x,x
COc1ccc(-n2ncc(Cl)c(Cl)c2=O)cc1,x,100.3*,x,56.7*,81.7*,-3.6,98.8*,52.2*
O=C(Cc1csc(Nc2nc(=S)[nH]c3ccccc23)n1)NCc1ccc(Cl)cc1,-3.8,73.6*,6.0,13.5,47.6,-11.9,5.8,x
CCN(CC)S(=O)(=O)c1ccc2oc(SCC(=O)Nc3cc(C)on3)nc2c1,41.2,54.9*,64.3,60.4*,x,1.5,56.7*,52.5*
CC1(C)CC2CC(C)(CN2C(=O)c2ccc([N+](=O)[O-])cc2)C1 (centres undefined),-8.0,-33.6,0.0,-5.3,6.6,23.2,x,x
c1cncc(-c2nc(N3CCCCCC3)c3ccccc3n2)c1,-0.3,4.3,-8.0,35.2,31.1,3.0,x,x
COc1c(OC)c(O)c2c(=O)cc(-c3c(O)cccc3O)oc2c1OC,-8.3,10.6,x,17.3,-9.0,-1.4,x,x
O=S(=O)(CCN1CCN(C(c2ccccc2)c2ccccc2)CC1)C(F)(F)F,4.3,41.1,-3.1,-23.2,35.0,0.5,x,x
Cc1sc2ncnc(N3CCC(C(=O)Nc4ccc(Cl)c(Cl)c4)CC3)c2c1C,69.9,41.4,10.3,x,x,x,x,x
Cc1onc(-c2ccccc2Cl)c1C(=O)Nc1ccc(N2CCOCC2)cc1,4.8,-1.5,5.7,4.2,0.8,-1.5,x,x
CCc1ccc(/C=N/Nc2ncnc3nc[nH]c23)cc1,7.9,-79.0,-2.7,0.4,x,-0.1,x,x
COc1ccc2c(-c3ccc(S(N)(=O)=O)cc3)c(-c3ccc(S(C)(=O)=O)cc3)sc2c1,x,66.8*,x,x,x,x,14.0,x
Cc1ccc(Nc2nnc(SCC(=O)c3c(N)n(C4CC4)c(=O)[nH]c3=O)s2)cc1C,14.4,70.5*,1.8,x,x,x,4.0,x
CCCCCc1cc(=O)oc2c(C(CCN3CCCC(C)C3)c3ccc(OC)cc3)c(OC)cc(OC)c12 (centres undefined),101.8*,86.4*,109.1*,65.8*,x,-1.5,41.5*,50.1*
